The source of these data is PMC12077508 (Science Advances, 2025).

The target in assay [1] is T1, OR5P3 (Homo sapiens, UniProt Q8WZ94).
T1 sequence (Q8WZ94 1-311): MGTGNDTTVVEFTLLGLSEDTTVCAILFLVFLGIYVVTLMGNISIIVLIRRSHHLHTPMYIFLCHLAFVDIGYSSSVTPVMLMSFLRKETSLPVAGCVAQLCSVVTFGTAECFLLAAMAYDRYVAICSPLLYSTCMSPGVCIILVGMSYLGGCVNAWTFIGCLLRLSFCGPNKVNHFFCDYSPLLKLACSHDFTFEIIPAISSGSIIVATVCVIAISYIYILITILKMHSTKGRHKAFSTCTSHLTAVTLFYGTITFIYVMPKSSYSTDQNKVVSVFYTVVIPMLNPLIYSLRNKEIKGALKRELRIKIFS
The assay is described as follows: cAMPr fluorescence imaging in transfected HEK293T cells. The class given is cell-based. In outline: (§1)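 HEK293T cells stably expressing the cpGFP-based cAMP sensor cAMPr, on collagen-coated glass dishes, transfected with Rho-tagged receptor (N-terminal 20 residues of bovine rhodopsin) plus RTP1S. Each odorant concentration was tested in a separate experiment, with or without fibronectin, and curves were fitted for EC50 and Hill coefficient.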

Assay [2] has as its target T2, OR2W1 (Homo sapiens, UniProt Q9Y3N9).
T2 sequence (Q9Y3N9 1-320): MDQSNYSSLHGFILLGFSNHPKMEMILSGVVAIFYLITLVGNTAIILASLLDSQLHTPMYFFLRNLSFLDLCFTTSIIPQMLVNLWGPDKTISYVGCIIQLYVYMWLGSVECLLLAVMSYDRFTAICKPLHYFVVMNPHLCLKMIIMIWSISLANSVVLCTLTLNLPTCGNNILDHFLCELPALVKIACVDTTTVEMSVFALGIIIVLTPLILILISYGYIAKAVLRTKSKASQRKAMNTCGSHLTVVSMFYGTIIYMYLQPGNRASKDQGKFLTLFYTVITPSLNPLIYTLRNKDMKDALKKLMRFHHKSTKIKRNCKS
Briefly: cAMPr fluorescence imaging in transfected HEK293T cells. The class given is cell-based.

The target in assay [3] is T3, OR5AN1 (Homo sapiens, UniProt Q8NGI8).
T3 sequence (Q8NGI8 1-311): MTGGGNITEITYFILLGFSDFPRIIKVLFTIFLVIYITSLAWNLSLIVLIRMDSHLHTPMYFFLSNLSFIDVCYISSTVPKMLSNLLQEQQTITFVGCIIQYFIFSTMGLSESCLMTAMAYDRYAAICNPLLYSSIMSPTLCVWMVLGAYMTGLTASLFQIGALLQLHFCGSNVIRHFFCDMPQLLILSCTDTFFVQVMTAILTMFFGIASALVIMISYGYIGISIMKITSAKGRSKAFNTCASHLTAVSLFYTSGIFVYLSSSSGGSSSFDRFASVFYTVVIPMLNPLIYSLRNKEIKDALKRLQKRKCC
The description is as above. The class given is cell-based.

Assay [4] concerns the target T4, OR5K1 (Homo sapiens, UniProt Q8NHB7).
T4 sequence (Q8NHB7 1-308): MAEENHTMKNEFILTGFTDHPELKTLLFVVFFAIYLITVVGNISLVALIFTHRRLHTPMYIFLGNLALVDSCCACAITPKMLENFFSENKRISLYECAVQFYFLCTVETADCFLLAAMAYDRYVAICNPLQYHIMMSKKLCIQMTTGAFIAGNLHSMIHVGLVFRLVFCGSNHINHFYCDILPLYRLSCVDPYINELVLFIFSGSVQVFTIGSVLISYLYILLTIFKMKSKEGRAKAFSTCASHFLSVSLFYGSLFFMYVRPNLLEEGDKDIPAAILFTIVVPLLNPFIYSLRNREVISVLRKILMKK
Briefly: cAMPr fluorescence imaging in transfected HEK293T cells. It counts as cell-based. The method in brief: as §1

Assay [5] concerns the target T5, OR8D1 (Homo sapiens, UniProt Q8WZ84).
T5 sequence (Q8WZ84 1-308): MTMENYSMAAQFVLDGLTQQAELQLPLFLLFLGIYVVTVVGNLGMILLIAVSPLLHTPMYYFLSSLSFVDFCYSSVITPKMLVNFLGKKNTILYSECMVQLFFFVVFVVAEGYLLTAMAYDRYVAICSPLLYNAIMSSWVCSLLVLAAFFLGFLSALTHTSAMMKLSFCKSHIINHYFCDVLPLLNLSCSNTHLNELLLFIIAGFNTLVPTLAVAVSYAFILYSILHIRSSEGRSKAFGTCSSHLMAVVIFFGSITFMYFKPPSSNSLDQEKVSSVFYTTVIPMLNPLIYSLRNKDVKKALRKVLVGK
Briefly: cAMPr fluorescence imaging in transfected HEK293T cells. It counts as cell-based.

For assay [6], the target named is T6, Olfr73 (mOR-EG) (Mus musculus, UniProt Q920P2).
T6 sequence (Q920P2 1-313): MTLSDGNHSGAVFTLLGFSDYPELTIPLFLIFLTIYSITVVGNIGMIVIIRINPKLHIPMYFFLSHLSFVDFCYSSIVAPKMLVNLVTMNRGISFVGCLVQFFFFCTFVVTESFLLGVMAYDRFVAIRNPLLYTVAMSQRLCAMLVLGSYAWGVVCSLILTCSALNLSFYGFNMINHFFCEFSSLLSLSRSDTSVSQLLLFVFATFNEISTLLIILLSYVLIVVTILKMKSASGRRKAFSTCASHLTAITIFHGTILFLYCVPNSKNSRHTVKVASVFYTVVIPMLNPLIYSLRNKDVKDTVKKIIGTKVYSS
Described as above. The class given is cell-based.

For assay [7], the target named is T7, OR51E1 (Homo sapiens, UniProt Q8TCB6).
T7 sequence (Q8TCB6 1-318): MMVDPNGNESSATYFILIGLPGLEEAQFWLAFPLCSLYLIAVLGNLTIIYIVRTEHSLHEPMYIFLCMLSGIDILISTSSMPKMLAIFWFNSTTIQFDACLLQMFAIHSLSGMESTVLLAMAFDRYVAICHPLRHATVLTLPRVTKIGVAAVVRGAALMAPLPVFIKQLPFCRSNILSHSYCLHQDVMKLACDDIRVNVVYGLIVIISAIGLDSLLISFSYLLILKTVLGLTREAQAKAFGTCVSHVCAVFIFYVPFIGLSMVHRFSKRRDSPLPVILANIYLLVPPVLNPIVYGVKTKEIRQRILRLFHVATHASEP
Briefly: cAMPr fluorescence imaging in transfected HEK293T cells. The class given is cell-based. The method in brief:
as §1

Assay [8] concerns the target T8, OR2J2 (Homo sapiens, UniProt O76002).
T8 sequence (O76002 1-312): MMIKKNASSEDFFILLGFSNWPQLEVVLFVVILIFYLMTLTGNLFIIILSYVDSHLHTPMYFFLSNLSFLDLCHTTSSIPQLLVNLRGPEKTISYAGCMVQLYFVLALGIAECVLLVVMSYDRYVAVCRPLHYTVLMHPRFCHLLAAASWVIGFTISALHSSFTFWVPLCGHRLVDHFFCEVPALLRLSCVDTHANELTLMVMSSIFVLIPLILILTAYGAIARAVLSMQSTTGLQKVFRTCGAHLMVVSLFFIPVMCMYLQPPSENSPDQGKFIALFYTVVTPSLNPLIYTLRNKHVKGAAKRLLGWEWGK
The assay is described as above. It counts as cell-based. In outline: as §1

Assay [9] deals with OR1D2; OR1D1 (Table 2) (Homo sapiens, UniProt P34982). Briefly: cell-based.

The term EC50 denotes the concentration needed to bring the measured effect to its halfway point. Read a high EC50 as a less potent agent.

OR1D2; OR1D1 (Table 2), sequence (P34982 whole entry): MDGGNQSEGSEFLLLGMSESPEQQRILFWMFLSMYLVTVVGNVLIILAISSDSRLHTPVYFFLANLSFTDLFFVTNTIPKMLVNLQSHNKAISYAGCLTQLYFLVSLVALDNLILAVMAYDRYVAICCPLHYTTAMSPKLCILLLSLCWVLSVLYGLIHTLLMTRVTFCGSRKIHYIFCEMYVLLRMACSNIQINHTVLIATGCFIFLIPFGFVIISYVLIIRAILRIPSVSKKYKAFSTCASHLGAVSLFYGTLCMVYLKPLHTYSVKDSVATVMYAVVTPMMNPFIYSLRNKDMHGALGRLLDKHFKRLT

As to `COC(=O)c1ccccc1N` [methyl anthranilate], in [1], the response was half-maximal at 2200 µM (EC50).
On to `OCCc1ccccc1` [β-phenylethyl alcohol], for which the midpoint of the response in assay [2], the EC50, lay at 1500 µM.
As to `CC1CCCCCCCCCCCCC(=O)C1` (centres unmarked) [muscone], the EC50 in assay [3] came to 290 µM.
Turning to `CCCCCOC(C)=O` [pentyl acetate], the EC50 in [2] was 44 µM.
On to `Cc1nccnc1C` [2,3-dimethyl pyrazine], for which the EC50 in assay [4] worked out at 12000 µM.
For `CC1=C(O)C(=O)OC1C` (centres unmarked) [sotolon], the concentration giving a half-maximal response (EC50) in [5] came out at 7.7 µM.
As for `C=CCc1ccc(O)c(OC)c1` [eugenol], the EC50 in [6] is 154 µM.
Consider `CC1=C(O)C(=O)CC1` [cyclotene], for which the EC50 in [5] worked out at 1100 µM.
Turning to `CC(C)CC(=O)O` [isovaleric acid], the EC50 in assay [7] amounted to 840 µM.
Consider `CCCCCCCC1CCC(=O)O1` (centres unmarked) [γ-undecalactone], for which the figures for the EC50 in assay [8] and in [9] were 250 µM and 150 µM, respectively.
